# Active and inactive are the calls of the source. The calls are words filed in the database; no cut-off is given here.
# How the values were obtained:
# [1] = Volume of distribution at steady state in Sprague-Dawley rat at 1 mg/kg, iv and measured after 24 hrs by LC-MS/MS analysis; assay type: ADME, organism-based; conditions: in vivo, read-out: Vdss
# [2] = target: Insulin receptor (Homo sapiens) (UniProt P06213); assay: Inhibition of INSR (unknown origin) at 1000 nM by DiscoverX KINOMEscan assay
# [3] = Toxicity in BALB/c nude mouse xenografted with human NCI-H1975 cells harboring EGFR L858R/T790M mutant assessed as morphological changes in heart at 15 to 30 mg/kg, po for 18 days by hematoxylin and eosin staining based microscopic analysis; assay type: organism-based; conditions: in vivo, 432 h, dose 15-30 mg/kg, time 18 day
# Method in brief: (§1)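 H1975 subcutaneous xenografts were grown in female BALB/cA nu/nu mice (n = 6 per group), dosed at 15 or 30 mg/kg/day for 18 days or with vehicle. At the end the mice were sacrificed. Heart, kidney and liver were harvested, processed and stained with hematoxylin and eosin for routine histological examination.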
# NCI-H1975 [4] = assay: Antitumor activity against human NCI-H1975 cells harboring EGFR L858R/T790M mutant xenografted in BALB/c nude mouse assessed as tumor cell proliferation at 15 to 30 mg/kg, po for 18 days by Ki-67 staining based immunohistochemical analysis; assay type: functional, organism-based; conditions: dose 15-30 mg/kg, time 18.0 day
# Method in brief: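 H1975 xenograft tumors from nude mice (n = 6/group, daily dosing 18 days) were harvested, fixed in 10% formalin, paraffin-embedded and cut into 5 µm sections. Sections deparaffinized and incubated with primary anti-Ki-67 antibody at room temperature; immunoreactivity visualized with DAB.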
# NCI-H1975 [5] = assay: Inhibition of Akt signalling in EGF-stimulated human NCI-H1975 cells harboring EGFR L858R/T790M double mutant assessed as […] at 0.1 to 100 nM and measured after 2 hrs by Western blot analysis; assay type: cell-based; conditions: dose 0.1-100 nM
# NCI-H1975 [6] = assay: Antitumor activity against human NCI-H1975 cells harboring EGFR L858R/T790M mutant xenografted in BALB/c nude mouse assessed as tumor growth inhibition at 30 mg/kg, po for 18 days; assay type: functional; conditions: NCI-H1975, 432 h, time 18 day, read-out: TGI
# Method in brief: (§2)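 H1975 cells (1 × 10^6 in 0.1 mL PBS) injected subcutaneously into the right flank of female nude mice. At mean tumor volume of about 100 mm3 (roughly 18 days), mice randomized, n = 6 per group, and dosed once daily for 18 days against a vehicle group. Tumor volume (0.5 × L × W²) measured every 2–3 days; tumors weighed at sacrifice. Data given as mean ± SEM.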
# [7] = target: Focal adhesion kinase 1 (Homo sapiens) (UniProt Q05397); assay: Inhibition of FAK (unknown origin) at 1000 nM by DiscoverX KINOMEscan assay
# Focal adhesion kinase 1 (Homo sapiens), sequence (Q05397 2-1052 limits assumed): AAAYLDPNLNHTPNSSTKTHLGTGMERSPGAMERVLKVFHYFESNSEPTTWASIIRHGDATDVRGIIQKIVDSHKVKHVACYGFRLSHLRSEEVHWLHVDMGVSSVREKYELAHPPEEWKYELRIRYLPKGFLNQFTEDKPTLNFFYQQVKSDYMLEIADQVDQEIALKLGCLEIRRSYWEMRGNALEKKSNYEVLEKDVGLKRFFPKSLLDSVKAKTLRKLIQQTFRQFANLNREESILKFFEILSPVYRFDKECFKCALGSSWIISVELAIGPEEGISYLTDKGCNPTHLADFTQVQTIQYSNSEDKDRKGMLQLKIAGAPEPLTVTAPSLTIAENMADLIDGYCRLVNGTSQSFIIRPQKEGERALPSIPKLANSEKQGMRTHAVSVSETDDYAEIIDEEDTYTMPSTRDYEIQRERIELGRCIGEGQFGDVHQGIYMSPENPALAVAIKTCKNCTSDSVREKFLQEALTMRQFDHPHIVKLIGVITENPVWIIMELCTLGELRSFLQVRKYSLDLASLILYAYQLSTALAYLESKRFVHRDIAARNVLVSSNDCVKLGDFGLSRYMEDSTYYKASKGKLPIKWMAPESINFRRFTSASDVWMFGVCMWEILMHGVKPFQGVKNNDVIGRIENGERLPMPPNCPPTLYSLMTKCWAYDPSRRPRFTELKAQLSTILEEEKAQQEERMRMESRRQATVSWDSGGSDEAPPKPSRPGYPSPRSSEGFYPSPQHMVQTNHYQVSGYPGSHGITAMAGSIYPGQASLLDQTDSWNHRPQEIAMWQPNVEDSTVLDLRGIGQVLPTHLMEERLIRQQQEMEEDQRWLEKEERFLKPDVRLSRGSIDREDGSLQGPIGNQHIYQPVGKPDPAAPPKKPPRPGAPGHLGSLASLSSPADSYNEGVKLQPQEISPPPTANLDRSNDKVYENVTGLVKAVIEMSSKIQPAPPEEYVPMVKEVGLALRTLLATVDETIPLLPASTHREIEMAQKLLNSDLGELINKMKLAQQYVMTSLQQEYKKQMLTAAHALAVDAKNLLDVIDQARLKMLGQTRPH
# [8] = Half life in Sprague-Dawley rat at 10 mg/kg, po and measured after 24 hrs by LC-MS/MS analysis; assay type: ADME, organism-based; conditions: in vivo
# Method in brief: (§3)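 Male Sprague–Dawley rats (190–220 g) dosed by oral gavage at 10 mg/kg in 5% DMSO / 95% HP-β-CD aqueous solution (20%); iv reference arm at 1 mg/kg. Blood sampled at 0.25, 0.5, 1, 2, 4, 6, 8 and 24 h, centrifuged (8000 × g, 6 min), and plasma quantified by LC–MS/MS.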
# [9] = Toxicity in BALB/c nude mouse xenografted with human NCI-H1975 cells harboring EGFR L858R/T790M mutant assessed as mortality at 15 to 30 mg/kg, po for 18 days; assay type: organism-based; conditions: in vivo, 432 h, dose 15-30 mg/kg, time 18 day
# Method in brief: (§4)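 Female BALB/cA nu/nu mice were given 1 × 10^6 H1975 cells in 0.1 mL PBS subcutaneously in the right flank. At an average tumour volume of 100 mm3 (about 18 days post-implantation) they were randomised, n = 6 per group. Groups received 15 or 30 mg/kg/day for 18 consecutive days or vehicle. Mice were kept at constant room temperature, 12/12-h light/dark, with standard diet and water ad lib.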
# [10] = Toxicity in BALB/c nude mouse xenografted with human NCI-H1975 cells harboring EGFR L858R/T790M mutant assessed as morphological changes in liver at 15 to 30 mg/kg, po for 18 days by hematoxylin and eosin staining based microscopic analysis; assay type: organism-based; conditions: in vivo, 432 h, dose 15-30 mg/kg, time 18 day; method in brief: as §1
# NCI-H1975 [11] = assay: Inhibition of Erk signalling in EGF-stimulated human NCI-H1975 cells harboring EGFR L858R/T790M double mutant assessed as decrease in p-ERK level at 0.1 to 100 nM and measured after 2 hrs by Western blot analysis; assay type: cell-based; conditions: dose 0.1-100 nM
# Method in brief: (§5)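 Cells treated with compound for 2 h, then stimulated with EGF for 15 min and lysed. Lysates cleared at 12,000 × g (10 min, 4 °C), protein measured by Bradford assay, and equal amounts run on 8% SDS-PAGE and blotted to nitrocellulose. Probed for p-EGFR (Y1068), EGFR, p-ERK (T202/Y204), ERK, with tubulin or GAPDH as loading controls.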
# [12] = Toxicity in BALB/c nude mouse xenografted with human NCI-H1975 cells harboring EGFR L858R/T790M mutant assessed as body weight loss at 15 to 30 mg/kg, po for 18 days; assay type: organism-based; conditions: in vivo, 432 h, dose 15-30 mg/kg, time 18 day; method in brief: as §4
# A-431 = assay: Antiproliferative activity against human A-431 cells harboring wild type EGFR assessed as inhibition of cell proliferation incubated for 72 hrs by sulforhodamine B colorimetric assay; assay type: functional, cell-based; conditions: A-431, 72 h
# NCI-H1975 [13] = assay: Antiproliferative activity against human NCI-H1975 cells harboring EGFR L858R/T790M double mutant assessed as inhibition of cell proliferation incubated for 72 hrs by sulforhodamine B colorimetric assay; assay type: functional, cell-based; conditions: NCI-H1975, 72 h
# [14] = Cmax in Sprague-Dawley rat at 10 mg/kg, po and measured after 24 hrs by LC-MS/MS analysis; assay type: ADME, organism-based; design: dose 10 mg/kg, time 24 hrs, route po; conditions: in vivo; method in brief: as §3
# [15] = Toxicity in BALB/c nude mouse xenografted with human NCI-H1975 cells harboring EGFR L858R/T790M mutant assessed as morphological changes in kidney at 15 to 30 mg/kg, po for 18 days by hematoxylin and eosin staining based microscopic analysis; assay type: organism-based; conditions: in vivo, 432 h, dose 15-30 mg/kg, time 18 day; method in brief: as §1
# [16] = Oral bioavailability in Sprague-Dawley rat at 10 mg/kg and measured after 24 hrs by LC-MS/MS analysis; assay type: ADME, organism-based; conditions: in vivo; method in brief: as §3
# [17] = Half life in Sprague-Dawley rat at 1 mg/kg, iv and measured after 24 hrs by LC-MS/MS analysis; assay type: ADME, organism-based; conditions: in vivo
# [18] = Cmax in Sprague-Dawley rat at 1 mg/kg, iv and measured after 24 hrs by LC-MS/MS analysis; assay type: ADME, organism-based; design: dose 1 mg/kg, time 24 hrs, route iv; conditions: in vivo
# [19] = test system: Epidermal growth factor receptor (Homo sapiens), P00533 [L858R,T790M]; assay: Inhibition of EGFR phosphorylation in EGF-stimulated human NCI-H1975 cells harboring EGFR L858R/T790M double mutant at 0.1 to 100 nM and measured after 2 hrs by Western blot analysis; assay type: cell-based; conditions: dose 0.1-100 nM; method in brief: as §5
# Epidermal growth factor receptor (Homo sapiens), P00533 [L858R,T790M], sequence (P00533 whole entry T790M/L858R, looked up): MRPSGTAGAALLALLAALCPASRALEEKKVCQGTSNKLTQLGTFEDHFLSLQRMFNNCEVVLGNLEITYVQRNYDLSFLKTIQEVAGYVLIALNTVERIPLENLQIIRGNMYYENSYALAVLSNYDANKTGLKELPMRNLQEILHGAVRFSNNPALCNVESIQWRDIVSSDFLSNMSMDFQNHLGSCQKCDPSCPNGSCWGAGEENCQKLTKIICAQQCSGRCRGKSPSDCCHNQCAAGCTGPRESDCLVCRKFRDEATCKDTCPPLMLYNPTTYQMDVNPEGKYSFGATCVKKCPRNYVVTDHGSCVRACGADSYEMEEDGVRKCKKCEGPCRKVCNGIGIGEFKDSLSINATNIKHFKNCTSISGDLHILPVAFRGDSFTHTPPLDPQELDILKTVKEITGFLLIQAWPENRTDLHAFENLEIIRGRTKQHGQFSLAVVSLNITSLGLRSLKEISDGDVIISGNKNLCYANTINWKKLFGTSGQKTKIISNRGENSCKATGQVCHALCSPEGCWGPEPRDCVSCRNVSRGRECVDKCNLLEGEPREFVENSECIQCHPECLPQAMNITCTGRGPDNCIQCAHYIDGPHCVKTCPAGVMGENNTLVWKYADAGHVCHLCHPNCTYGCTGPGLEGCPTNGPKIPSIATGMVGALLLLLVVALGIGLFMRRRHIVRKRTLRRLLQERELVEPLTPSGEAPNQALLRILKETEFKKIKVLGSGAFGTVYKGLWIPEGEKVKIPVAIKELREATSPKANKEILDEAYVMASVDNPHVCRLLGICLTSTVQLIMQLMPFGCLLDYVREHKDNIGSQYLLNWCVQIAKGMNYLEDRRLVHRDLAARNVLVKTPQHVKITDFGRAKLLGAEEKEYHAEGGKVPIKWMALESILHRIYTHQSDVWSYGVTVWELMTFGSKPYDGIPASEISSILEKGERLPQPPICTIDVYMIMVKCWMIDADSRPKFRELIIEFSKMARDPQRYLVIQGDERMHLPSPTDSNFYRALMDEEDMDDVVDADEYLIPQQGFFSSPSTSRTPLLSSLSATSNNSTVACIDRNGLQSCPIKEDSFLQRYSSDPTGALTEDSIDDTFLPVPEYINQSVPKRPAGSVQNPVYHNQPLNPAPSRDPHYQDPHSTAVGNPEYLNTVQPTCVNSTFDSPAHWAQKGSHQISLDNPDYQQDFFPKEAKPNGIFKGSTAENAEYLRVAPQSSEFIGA
# [20] = AUC (0 to infinity) in Sprague-Dawley rat at 10 mg/kg, po and measured after 24 hrs by LC-MS/MS analysis; assay type: ADME, organism-based; design: dose 10 mg/kg, time 24 hrs, route po; conditions: in vivo; method in brief: as §3
# [21] = AUC (0 to infinity) in Sprague-Dawley rat at 1 mg/kg, iv and measured after 24 hrs by LC-MS/MS analysis; assay type: ADME, organism-based; design: time 24 hrs, dose 1 mg/kg, route iv; conditions: in vivo
# [22] = target: Epidermal growth factor receptor (Homo sapiens, UniProt P00533, L858R/T790M); assay: Inhibition of EGFR L858R/T790M mutant (unknown origin) expressed in baculovirus expression system by ELISA
# [23] = target: T1, Epidermal growth factor receptor (Homo sapiens, UniProt P00533); assay: Inhibition of EGFR phosphorylation in EGF-stimulated human A-431 cells harboring wild type EGFR at 100 nM and measured after 2 hrs by Western blot analysis; assay type: cell-based; method in brief: as §5
# T1 sequence (P00533 whole entry): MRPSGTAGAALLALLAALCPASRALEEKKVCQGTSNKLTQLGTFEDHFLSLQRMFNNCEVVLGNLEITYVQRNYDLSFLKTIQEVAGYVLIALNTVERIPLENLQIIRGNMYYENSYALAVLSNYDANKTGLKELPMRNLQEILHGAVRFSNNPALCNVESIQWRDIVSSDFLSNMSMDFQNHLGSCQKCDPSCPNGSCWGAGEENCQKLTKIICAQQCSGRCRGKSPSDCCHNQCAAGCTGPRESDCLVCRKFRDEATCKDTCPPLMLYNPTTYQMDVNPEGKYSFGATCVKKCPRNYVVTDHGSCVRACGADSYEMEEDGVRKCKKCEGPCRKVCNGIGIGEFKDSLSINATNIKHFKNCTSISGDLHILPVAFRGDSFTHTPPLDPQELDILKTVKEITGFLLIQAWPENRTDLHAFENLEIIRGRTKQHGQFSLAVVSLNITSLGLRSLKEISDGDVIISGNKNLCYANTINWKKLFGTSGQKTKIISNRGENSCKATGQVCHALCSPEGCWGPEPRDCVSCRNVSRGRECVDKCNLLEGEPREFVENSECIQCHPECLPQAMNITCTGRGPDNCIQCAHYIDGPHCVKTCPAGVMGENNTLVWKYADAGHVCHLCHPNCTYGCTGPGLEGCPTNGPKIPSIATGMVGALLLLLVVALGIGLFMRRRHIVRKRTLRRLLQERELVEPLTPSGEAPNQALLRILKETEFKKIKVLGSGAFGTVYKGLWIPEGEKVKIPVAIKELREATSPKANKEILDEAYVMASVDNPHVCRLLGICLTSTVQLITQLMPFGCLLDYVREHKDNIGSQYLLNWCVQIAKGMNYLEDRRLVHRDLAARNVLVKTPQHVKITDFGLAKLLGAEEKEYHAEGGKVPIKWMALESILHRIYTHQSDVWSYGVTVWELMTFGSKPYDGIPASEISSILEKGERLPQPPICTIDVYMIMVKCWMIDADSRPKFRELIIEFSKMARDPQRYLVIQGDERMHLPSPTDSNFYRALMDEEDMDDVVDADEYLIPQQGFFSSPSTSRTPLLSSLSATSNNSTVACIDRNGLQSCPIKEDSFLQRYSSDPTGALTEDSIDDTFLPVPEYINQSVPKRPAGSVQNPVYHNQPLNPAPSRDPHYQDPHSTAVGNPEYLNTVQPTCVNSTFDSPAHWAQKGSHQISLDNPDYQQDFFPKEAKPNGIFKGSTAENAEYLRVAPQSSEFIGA
# [24] = target: T1, Epidermal growth factor receptor; assay: Inhibition of wild type EGFR (unknown origin) expressed in baculovirus expression system by ELISA
# NCI-H1975 [25] = assay: Antitumor activity against human NCI-H1975 cells harboring EGFR L858R/T790M mutant xenografted in BALB/c nude mouse assessed as tumor growth inhibition at 15 mg/kg, po for 18 days; assay type: functional; conditions: NCI-H1975, 432 h, time 18 day, read-out: TGI; method in brief: as §2
# [26] = Clearance in Sprague-Dawley rat at 1 mg/kg, iv and measured after 24 hrs by LC-MS/MS analysis; assay type: ADME, organism-based; conditions: in vivo
# [27] = test system: Epidermal growth factor receptor (Homo sapiens), P00533 [L858R,T790M]; conditions: NCI-H1975, dose 10.0 nM, time 2.0 hrs
# [28] = test system: Epidermal growth factor receptor (Homo sapiens), P00533 [L858R,T790M]; assay: In vivo inhibition of EGFR in BALB/c nude mouse xenografted with human NCI-H1975 cells harboring EGFR L858R/T790M mutant assessed as decrease in phosphorylated-EGFR level at 15 to 30 mg/kg, po for 18 days by western blot analysis; assay type: functional, organism-based; conditions: dose 15-30 mg/kg, time 18.0 day
# [29] = target: Tyrosine-protein kinase BTK (Homo sapiens) (UniProt Q06187); assay: Inhibition of BTK (unknown origin) at 1000 nM by DiscoverX KINOMEscan assay
# [30] = target: Tyrosine-protein kinase JAK2 (Homo sapiens) (UniProt O60674); assay: Inhibition of JAK2 (unknown origin) at 1000 nM by DiscoverX KINOMEscan assay
# Tyrosine-protein kinase JAK2 (Homo sapiens), sequence (O60674 whole entry): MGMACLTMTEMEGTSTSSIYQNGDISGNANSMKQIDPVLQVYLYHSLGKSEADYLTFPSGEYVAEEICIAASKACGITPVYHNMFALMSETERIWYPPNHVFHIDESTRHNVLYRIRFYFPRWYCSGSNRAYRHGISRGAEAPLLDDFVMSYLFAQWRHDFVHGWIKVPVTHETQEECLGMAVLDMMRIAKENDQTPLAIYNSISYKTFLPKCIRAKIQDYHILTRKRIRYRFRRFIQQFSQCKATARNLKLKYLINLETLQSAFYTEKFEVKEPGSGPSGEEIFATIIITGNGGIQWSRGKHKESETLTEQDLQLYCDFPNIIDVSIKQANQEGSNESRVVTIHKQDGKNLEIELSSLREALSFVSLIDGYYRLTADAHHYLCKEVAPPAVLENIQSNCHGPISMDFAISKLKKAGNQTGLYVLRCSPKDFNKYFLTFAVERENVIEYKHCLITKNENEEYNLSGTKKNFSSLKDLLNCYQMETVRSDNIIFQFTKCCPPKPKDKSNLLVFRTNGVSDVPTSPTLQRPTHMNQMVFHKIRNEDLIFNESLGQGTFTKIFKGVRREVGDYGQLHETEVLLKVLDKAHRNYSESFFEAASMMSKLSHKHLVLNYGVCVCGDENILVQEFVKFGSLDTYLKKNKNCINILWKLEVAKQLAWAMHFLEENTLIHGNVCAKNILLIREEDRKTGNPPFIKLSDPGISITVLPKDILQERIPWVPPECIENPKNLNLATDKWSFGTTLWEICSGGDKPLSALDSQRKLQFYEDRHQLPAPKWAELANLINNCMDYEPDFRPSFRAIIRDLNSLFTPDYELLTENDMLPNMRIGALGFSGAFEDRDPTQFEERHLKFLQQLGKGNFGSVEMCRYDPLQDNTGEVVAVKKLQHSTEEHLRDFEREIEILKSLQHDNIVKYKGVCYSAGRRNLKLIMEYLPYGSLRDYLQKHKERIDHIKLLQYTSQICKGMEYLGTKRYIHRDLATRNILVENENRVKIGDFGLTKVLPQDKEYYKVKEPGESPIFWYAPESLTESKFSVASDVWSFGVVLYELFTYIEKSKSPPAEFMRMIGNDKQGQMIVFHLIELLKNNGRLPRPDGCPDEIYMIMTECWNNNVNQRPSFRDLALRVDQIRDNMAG
smiles,measurement,setting,value
C=CC(=O)Nc1cc(Nc2ncc(Br)c(Nc3ccc4c(c3)CCC4)n2)c(OC)cc1N1CCN(C)CC1,Vd,[1],4.83 L/kg
same,inhibition,[2],Active
same,Activity,[3],Non-Toxic
same,Activity,NCI-H1975 [4],Active
same,inhibition,NCI-H1975 [5],Dose-Dependent Effect
same,inhibition in vivo at 30 mg/kg,NCI-H1975 [6],77%
same,inhibition,[7],Active
same,half-life,[8],3.54 h
same,Activity,[9],Non-Toxic
same,Activity,[10],Non-Toxic
same,inhibition,NCI-H1975 [11],Dose-Dependent Effect
same,Activity,[12],Non-Toxic
same,IC50,A-431,2600 nM
same,IC50,NCI-H1975 [13],276 nM
same,Cmax,[14],452 ng/mL
same,Activity,[15],Non-Toxic
same,F,[16],35.58%
same,half-life,[17],5.17 h
same,Cmax,[18],407 ng/mL
same,inhibition,[19],Dose-Dependent Effect
same,AUC,[20],35.58 ng·h/mL
same,AUC,[21],1052 ng·h/mL
same,IC50,[22],3.2 nM
same,inhibition,[23],inactive
same,IC50,[24],203 nM
same,inhibition in vivo at 15 mg/kg,NCI-H1975 [25],61%
same,clearance,[26],15.9 mL/min/kg
same,inhibition,[27],Active
same,inhibition,[28],Active
same,inhibition,[29],Active
same,inhibition,[30],Active

# From ChEMBL document CHEMBL5260822, “Structure-based design and synthesis of 2,4-diaminopyrimidines as EGFR L858R/T790M selective inhibitors for NSCLC” (Eur J Med Chem, 2017)
